Laboratory results from ChEMBL document CHEMBL1137588, “An evaluation of 3,4-methylenedioxy phenyl replacements in the aminopiperidine chromone class of MCHr1 antagonists” (Bioorg Med Chem Lett, 2007).
pIC50: −log10 of the molar value. One block for each molecule: values may come before it.

What was measured:
[1] = biological target: Melanin-concentrating hormone receptor (Homo sapiens, UniProt Q969V1+Q99705); assay: Inhibition of MCH-mediated calcium release in IMR-32 cells; format: functional, cell-based
[2] = biological target: hERG versus MCH receptor (Homo sapiens, UniProt Q12809+Q969V1); assay: in vitro
[3] = biological target: Voltage-gated inwardly rectifying potassium channel KCNH2 (Homo sapiens, UniProt Q12809)
[4] = biological target: Melanin-concentrating hormone receptor 1 (Homo sapiens, UniProt Q99705); assay: Displacement of 125I-MCH from MCH-R1 expressed in IMR-32 cells; format: cell-based
Chain of Melanin-concentrating hormone receptor 1 (Q99705 whole entry): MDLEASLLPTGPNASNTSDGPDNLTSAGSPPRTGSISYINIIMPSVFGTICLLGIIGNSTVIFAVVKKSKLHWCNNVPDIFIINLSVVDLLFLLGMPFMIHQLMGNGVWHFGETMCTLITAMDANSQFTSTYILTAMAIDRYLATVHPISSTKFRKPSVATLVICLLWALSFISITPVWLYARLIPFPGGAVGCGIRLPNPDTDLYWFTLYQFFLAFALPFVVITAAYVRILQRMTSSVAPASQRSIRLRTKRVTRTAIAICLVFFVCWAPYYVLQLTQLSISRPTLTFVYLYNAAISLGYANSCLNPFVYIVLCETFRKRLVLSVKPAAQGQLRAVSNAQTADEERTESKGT

[5] = biological target: Histamine H1 receptor (Homo sapiens) (UniProt P35367); assay: Inhibition of histamine H1 receptor at 10uM
[6] = biological target: Adenosine receptor A1 (Homo sapiens) (UniProt P30542); assay: Inhibition of human adenosine A1 receptor at 10uM
Chain of Adenosine receptor A1 (Homo sapiens) (P30542 whole entry): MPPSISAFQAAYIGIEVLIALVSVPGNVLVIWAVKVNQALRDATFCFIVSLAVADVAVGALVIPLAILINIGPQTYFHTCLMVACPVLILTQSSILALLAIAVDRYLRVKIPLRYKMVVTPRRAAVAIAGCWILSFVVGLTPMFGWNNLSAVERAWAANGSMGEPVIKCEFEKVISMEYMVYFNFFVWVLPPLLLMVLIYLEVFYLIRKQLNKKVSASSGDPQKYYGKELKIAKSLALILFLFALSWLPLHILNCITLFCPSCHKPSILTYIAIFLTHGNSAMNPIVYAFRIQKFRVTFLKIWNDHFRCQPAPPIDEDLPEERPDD

[7] = biological target: Sodium-dependent noradrenaline transporter (Homo sapiens) (UniProt P23975); assay: Inhibition of human norepinephrine transporter receptor at 10uM
Chain of Sodium-dependent noradrenaline transporter (Homo sapiens) (P23975 whole entry): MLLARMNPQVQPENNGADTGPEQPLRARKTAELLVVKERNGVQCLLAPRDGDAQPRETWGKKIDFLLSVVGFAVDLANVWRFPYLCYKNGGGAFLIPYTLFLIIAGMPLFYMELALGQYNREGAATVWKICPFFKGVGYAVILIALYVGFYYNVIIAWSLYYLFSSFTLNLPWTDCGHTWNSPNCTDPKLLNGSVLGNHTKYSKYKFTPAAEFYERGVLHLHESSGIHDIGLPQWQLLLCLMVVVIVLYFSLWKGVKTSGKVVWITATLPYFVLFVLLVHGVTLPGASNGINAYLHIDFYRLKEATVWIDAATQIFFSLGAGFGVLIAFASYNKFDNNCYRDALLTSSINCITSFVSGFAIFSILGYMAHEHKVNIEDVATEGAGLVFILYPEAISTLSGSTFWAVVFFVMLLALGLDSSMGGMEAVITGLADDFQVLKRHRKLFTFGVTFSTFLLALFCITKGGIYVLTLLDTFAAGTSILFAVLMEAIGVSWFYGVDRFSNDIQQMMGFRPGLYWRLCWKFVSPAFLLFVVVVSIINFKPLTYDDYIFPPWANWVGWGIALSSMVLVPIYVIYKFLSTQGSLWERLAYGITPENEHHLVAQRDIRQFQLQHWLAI

[8] = biological target: Kappa-type opioid receptor (Homo sapiens) (UniProt P41145); assay: Inhibition of human kappa opioid receptor at 10uM
Chain of Kappa-type opioid receptor (Homo sapiens) (P41145 whole entry): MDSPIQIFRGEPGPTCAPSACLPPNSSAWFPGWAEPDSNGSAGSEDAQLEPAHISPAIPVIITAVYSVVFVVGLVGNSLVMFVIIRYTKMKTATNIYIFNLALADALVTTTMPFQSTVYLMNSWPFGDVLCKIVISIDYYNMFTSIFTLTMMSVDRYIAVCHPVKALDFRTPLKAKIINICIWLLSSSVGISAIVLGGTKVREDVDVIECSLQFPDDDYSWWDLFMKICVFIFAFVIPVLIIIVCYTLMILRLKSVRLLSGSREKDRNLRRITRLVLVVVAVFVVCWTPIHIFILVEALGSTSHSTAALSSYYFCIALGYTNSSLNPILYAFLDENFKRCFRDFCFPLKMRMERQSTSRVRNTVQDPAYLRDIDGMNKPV

[9] = biological target: Beta-2 adrenergic receptor (Homo sapiens) (UniProt P07550); assay: Inhibition of adrenergic beta 2 receptor at 10uM
[10] = biological target: Cytochrome P450 3A4 (Homo sapiens, UniProt P08684); assay: Inhibition of CYP3A4; format: ADME
In short: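 Human hepatic microsomes; CYP3A4 activity followed as oxidation of [3H]-terfenadine. IC50 taken as the compound concentration giving competitive inhibition of this oxidation.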

[11] = biological target: 5-hydroxytryptamine receptor 1B (Homo sapiens) (UniProt P28222); assay: Inhibition of serotonin 5HT1B receptor at 10uM
[12] = biological target: Adrenergic receptor alpha-1 (Homo sapiens) (UniProt P35348+P25100+P35368); assay: Inhibition of adrenergic alpha 1 receptor at 10uM; format: protein assay
[13] = biological target: D(1A) dopamine receptor (Homo sapiens) (UniProt P21728); assay: Inhibition of human dopamine D1 receptor at 10uM
Chain of D(1A) dopamine receptor (Homo sapiens) (P21728 whole entry): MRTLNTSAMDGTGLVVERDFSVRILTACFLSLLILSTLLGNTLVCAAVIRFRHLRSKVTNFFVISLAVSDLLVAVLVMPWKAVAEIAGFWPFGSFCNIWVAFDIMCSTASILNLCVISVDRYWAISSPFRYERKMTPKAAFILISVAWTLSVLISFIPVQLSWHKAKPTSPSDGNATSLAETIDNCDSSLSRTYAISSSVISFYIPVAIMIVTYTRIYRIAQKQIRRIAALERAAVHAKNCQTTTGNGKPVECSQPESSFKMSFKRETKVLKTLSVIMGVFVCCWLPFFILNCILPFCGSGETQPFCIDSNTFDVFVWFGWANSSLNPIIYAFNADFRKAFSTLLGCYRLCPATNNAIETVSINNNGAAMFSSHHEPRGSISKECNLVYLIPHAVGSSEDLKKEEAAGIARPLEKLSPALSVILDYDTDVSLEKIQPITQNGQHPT

[14] = biological target: Adrenergic receptor alpha-2 (Homo sapiens) (UniProt P08913+P18825+P18089); assay: Inhibition of adrenergic alpha 2 receptor at 10uM; format: protein assay
[15] = biological target: Muscarinic acetylcholine receptor M1 (Homo sapiens) (UniProt P11229); assay: Inhibition of human muscarinic M1 receptor at 10uM
Chain of Muscarinic acetylcholine receptor M1 (Homo sapiens) (P11229 whole entry): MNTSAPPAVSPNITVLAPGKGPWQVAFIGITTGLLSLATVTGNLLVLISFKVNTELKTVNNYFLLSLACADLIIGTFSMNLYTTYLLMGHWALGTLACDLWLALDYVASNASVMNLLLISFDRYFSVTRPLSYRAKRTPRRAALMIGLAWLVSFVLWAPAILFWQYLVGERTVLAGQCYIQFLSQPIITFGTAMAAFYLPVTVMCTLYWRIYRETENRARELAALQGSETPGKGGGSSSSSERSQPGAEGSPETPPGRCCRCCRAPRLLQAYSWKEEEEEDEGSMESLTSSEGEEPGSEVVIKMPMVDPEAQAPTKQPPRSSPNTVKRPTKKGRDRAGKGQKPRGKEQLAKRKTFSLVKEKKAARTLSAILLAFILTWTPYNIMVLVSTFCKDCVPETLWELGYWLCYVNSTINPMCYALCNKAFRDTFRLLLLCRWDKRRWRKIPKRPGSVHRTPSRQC

[16] = biological target: 5-hydroxytryptamine receptor 2A (Homo sapiens) (UniProt P28223); assay: Inhibition of human serotonin 5HT2A receptor at 10uM
Chain of 5-hydroxytryptamine receptor 2A (Homo sapiens) (P28223 whole entry): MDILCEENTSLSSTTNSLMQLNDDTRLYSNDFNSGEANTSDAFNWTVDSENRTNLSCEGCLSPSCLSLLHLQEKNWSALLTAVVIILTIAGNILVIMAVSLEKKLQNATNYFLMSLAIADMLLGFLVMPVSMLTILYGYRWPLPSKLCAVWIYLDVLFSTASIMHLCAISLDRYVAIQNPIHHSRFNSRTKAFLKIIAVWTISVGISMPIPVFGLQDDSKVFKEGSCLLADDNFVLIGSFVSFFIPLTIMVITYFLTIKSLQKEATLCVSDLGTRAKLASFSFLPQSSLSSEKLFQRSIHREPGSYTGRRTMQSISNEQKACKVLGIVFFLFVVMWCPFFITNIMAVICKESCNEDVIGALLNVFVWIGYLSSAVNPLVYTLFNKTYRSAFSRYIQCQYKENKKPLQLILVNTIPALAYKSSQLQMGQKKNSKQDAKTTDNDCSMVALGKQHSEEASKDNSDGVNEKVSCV

[17] = biological target: Histamine H2 receptor (Homo sapiens) (UniProt P25021); assay: Inhibition of histamine H2 receptor at 10uM
Chain of Histamine H2 receptor (Homo sapiens) (P25021 whole entry): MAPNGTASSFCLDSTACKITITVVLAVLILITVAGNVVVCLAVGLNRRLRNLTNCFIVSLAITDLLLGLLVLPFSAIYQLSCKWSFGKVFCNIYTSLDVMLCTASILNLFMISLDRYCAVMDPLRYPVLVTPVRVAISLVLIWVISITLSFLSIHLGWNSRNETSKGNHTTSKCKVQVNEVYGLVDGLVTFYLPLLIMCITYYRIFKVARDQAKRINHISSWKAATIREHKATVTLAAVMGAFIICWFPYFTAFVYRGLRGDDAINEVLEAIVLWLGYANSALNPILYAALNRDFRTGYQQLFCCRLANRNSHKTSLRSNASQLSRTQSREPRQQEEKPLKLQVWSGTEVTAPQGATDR

[18] = biological target: L-type calcium channel (Homo sapiens, UniProt O60840+Q01668+Q13698+Q13936); assay: Inhibition of L-type calcium channel at 10uM; format: protein assay
[19] = biological target: 5-hydroxytryptamine receptor 1A (Homo sapiens) (UniProt P08908); assay: Inhibition of human serotonin 5HT1A receptor at 10uM
[20] = biological target: Sigma non-opioid intracellular receptor 1 (Homo sapiens) (UniProt Q99720); assay: Inhibition of sigma receptor at 10uM
Chain of Sigma non-opioid intracellular receptor 1 (Homo sapiens) (Q99720 whole entry): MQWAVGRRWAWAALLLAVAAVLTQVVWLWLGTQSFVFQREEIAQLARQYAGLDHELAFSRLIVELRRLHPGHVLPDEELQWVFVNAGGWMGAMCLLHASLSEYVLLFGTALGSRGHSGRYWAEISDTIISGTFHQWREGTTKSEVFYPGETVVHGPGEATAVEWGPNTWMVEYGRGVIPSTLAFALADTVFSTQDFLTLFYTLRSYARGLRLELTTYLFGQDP

[21] = biological target: Sodium-dependent dopamine transporter (Homo sapiens) (UniProt Q01959); assay: Inhibition of human dopamine transporter at 10uM
Chain of Sodium-dependent dopamine transporter (Homo sapiens) (Q01959 whole entry): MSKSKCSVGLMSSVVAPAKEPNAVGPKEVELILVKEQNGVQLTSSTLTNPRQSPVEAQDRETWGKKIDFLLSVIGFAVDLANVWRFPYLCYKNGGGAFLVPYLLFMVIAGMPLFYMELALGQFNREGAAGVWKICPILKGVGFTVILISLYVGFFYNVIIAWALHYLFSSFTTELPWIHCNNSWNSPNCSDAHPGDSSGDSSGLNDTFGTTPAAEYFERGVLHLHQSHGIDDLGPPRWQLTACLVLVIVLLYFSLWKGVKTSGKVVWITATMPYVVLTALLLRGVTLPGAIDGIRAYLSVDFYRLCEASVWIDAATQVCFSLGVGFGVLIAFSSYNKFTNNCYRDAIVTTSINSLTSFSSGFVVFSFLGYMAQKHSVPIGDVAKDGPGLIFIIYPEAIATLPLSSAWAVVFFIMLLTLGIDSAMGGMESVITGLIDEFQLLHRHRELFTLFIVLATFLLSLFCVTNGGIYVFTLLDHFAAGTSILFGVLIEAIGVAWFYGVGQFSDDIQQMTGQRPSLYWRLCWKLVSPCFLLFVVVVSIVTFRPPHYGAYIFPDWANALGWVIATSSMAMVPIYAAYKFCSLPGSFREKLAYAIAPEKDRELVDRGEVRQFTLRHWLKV

[22] = biological target: Muscarinic acetylcholine receptor M2 (Homo sapiens) (UniProt P08172); assay: Inhibition of human muscarinic M2 receptor at 10uM
Chain of Muscarinic acetylcholine receptor M2 (Homo sapiens) (P08172 whole entry): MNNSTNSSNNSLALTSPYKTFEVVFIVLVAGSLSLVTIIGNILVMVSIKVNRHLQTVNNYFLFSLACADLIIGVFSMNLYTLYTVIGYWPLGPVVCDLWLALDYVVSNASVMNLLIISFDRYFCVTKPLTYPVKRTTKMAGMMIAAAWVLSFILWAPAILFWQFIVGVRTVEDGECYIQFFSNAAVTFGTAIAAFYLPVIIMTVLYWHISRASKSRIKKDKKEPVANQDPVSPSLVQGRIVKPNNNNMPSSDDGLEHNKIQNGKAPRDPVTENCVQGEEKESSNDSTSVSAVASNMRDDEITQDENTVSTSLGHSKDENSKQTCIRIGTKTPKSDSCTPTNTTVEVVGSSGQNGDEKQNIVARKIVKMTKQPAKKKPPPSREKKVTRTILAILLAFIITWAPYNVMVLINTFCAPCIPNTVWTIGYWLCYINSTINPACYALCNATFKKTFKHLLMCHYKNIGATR

[23] = Inhibition of sodium channel at 10uM
[24] = Inhibition of calcium-activated potassium (SK) channel at 10uM

IC50 [1]: 44 nM
pIC50 [4]: 8.52
SMILES: Cn1c(=O)ccc2ccc(CN3CCC(NC(=O)c4cc(=O)c5ccc(F)cc5o4)CC3)cc21
selectivity ratio [2]: 1030
pIC50 [3]: 4.32

IC50 [1]: > 10000 nM
pIC50 [4]: 5.90
SMILES: CCc1nc2ccc(CN3CCC(NC(=O)c4cc(=O)c5ccc(F)cc5o4)CC3)cc2o1
selectivity ratio [2]: 2
pIC50 [3]: 4.57

IC50 [1]: > 10000 nM
SMILES: CC(=O)Nc1ccc(CN2CCC(NC(=O)c3cc(=O)c4ccc(F)cc4o3)CC2)cc1

IC50 [1]: 569 nM
pIC50 [4]: 7.37
SMILES: O=C(NC1CCN(Cc2ccc3oc(=O)[nH]c3c2)CC1)c1cc(=O)c2ccc(F)cc2o1

IC50 [1]: 66 nM
pIC50 [4]: 8.30
SMILES: O=C(NC1CCN(Cc2ccc3cc[nH]c3c2)CC1)c1cc(=O)c2ccc(F)cc2o1

IC50 [1]: 106 nM
pIC50 [4]: 8.00
SMILES: O=C(NC1CCN(Cc2ccc3ncoc3c2)CC1)c1cc(=O)c2ccc(F)cc2o1

IC50 [1]: 2410 nM
pIC50 [4]: 6.78
SMILES: O=C1COc2cc(CN3CCC(NC(=O)c4cc(=O)c5ccc(F)cc5o4)CC3)ccc2N1

inhibition [5]: 65%
inhibition [6]: 8%
inhibition [7]: 48%
inhibition [8]: 66%
inhibition [9]: 21%
pIC50 [10]: 4.63
inhibition [11]: -6%
inhibition [12]: 32%
inhibition [13]: 43%
inhibition [14]: 18%
inhibition [15]: 55%
inhibition [16]: 17%
inhibition [17]: 16%
inhibition at 10 µM [18]: 31%
inhibition [19]: 48%
inhibition [20]: 104%
inhibition [21]: 26%
inhibition [22]: 42%
SMILES: O=C(NC1CCN(Cc2ccc3c(c2)OCO3)CC1)c1cc(=O)c2ccc(F)cc2o1

IC50 [1]: 551 nM
pIC50 [4]: 7.33
SMILES: CC(=O)Nc1cccc(CN2CCC(NC(=O)c3cc(=O)c4ccc(F)cc4o3)CC2)c1

inhibition [5]: 36%
inhibition [6]: 11%
inhibition [7]: 45%
inhibition [8]: 43%
inhibition [9]: 16%
inhibition [11]: 5%
IC50 [1]: 46 nM
inhibition [12]: 13%
inhibition [13]: 7%
inhibition [14]: 28%
inhibition [15]: 16%
inhibition [16]: -10%
inhibition [17]: 21%
inhibition at 10 µM [18]: 10%
inhibition [19]: 25%
inhibition [20]: 37%
inhibition [23]: 72%
pIC50 [4]: 9.00
inhibition [24]: 17%
inhibition [21]: 67%
inhibition [22]: 15%
SMILES: O=C(NC1CCN(Cc2ccc3ccc(=O)oc3c2)CC1)c1cc(=O)c2ccc(F)cc2o1
